Source: PubChem BioAssay
Rows were chosen to be rich in hits. Some 2.3% of all compounds tested hit in one or more screens of this group.
SR-BI uptake up: enhances SR-BI lipid uptake from DiI-HDL; CHO ldlA[mSR-BI] cells, DiI-HDL uptake fluorescence, 3 h; 100 = double the neutral-control signal; 0.096% of 320,000 active; AID 504775; activation, % at 12.5 µM;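 active means mean replicate activation of at least 60% and every replicate at or above 60%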;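 further: 0% = median plate neutral-control signal and 100% = twice that signal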
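System: LDL receptor-deficient CHO ldlA cells overexpressing murine SR-BI | Timing: 3 h uptake period with compound, 37 °C | Medium: HEPES-buffered (25 mM, pH 7.4) F12 plus 0.5% BSA | Dosing: Single-point compound dose | Signal: Bottom-read fluorescence, 550/595 nm | Read-out: Retained DiI signal reflecting DiI-HDL uptake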
CAL PDZ FP-1: inhibitors of human CAL PDZ peptide binding; Q9HD26; purified CAL PDZ, TMR-peptide fluorescence polarization, 1 h; inhibition, % at 24.9 µM; 0.92% of 300,000 active;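 active means mean inhibition of at least 30% with at least half of replicates also reaching 30%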;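 further: 0% = DMSO neutral control and 100% = excess unlabeled competitor peptide PRC23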
ATG4B inhibitor: inhibitors of human ATG4B cysteine protease. Q9Y4P1. ATG4B cleavage of LC3-PLA2, NBD-HPC fluorescence, 1 h. inhibition, % at 8.33 µM. 0.51% of 340,000 active. AID 504462; in the data active means inhibition above about 40%
CAL PDZ FP-2: blocks peptide binding to human CAL PDZ domain. Q9HD26. purified CAL PDZ, TMR-peptide fluorescence polarization, 1 h. inhibition, % at 20 µM. 0.02% of 330,000 active;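 active means highest replicate inhibition of at least 40%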;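 further: plate controls were DMSO neutral control wells for no effect and unlabeled competitor peptide control wells for full effect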
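System: tagged CAL PDZ domain. Schedule: 1 h room-temperature incubation prior to read. Signal: fluorescence polarization (mP). Measure: percent inhibition from loss of millipolarization.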
SR-BI DiI inh: mouse SR-BI HDL lipid transfer inhibition; Q61009; ldlA[mSR-BI] CHO cells, DiI-HDL uptake fluorescence, 3 h; inhibition, % at 12.5 µM; 0.96% of 320,000 active; AID 488896;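 active means mean replicate inhibition of at least 70% and a set share of replicates each scoring 70 or more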;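 further: 0% = median of neutral control wells and 100% = median of positive control wells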
Target sequence (Q61009 whole entry, looked up): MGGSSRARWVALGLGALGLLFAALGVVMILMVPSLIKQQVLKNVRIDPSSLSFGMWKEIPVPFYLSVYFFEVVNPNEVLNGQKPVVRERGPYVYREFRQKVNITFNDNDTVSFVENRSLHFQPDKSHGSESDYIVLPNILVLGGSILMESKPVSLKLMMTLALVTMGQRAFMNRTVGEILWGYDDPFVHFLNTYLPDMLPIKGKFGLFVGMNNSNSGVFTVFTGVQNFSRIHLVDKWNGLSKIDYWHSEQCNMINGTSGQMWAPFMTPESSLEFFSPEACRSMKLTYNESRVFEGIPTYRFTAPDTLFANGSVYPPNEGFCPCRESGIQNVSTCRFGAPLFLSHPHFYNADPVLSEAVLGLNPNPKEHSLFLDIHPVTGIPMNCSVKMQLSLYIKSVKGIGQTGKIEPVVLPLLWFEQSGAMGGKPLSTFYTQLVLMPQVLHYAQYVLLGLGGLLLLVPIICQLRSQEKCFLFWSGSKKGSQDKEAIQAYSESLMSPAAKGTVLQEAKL
* = called active by the depositor; x = no result given.

SMILES	SR-BI uptake up	CAL PDZ FP-1	ATG4B inhibitor	CAL PDZ FP-2	SR-BI DiI inh
NC(=S)N/N=C/c1ccc(-c2cccc([N+](=O)[O-])c2)o1	-77.5	-2.0	-4.4	-2.1	77.5*
CCc1cc2cc(C)c(C)cc2nc1SCC(=O)NNC(=O)c1ccco1	-75.0	-1.4	3.0	1.1	75.0*
CC(C)(C)c1cc(C(=O)N/N=C/c2ccccn2)n[nH]1	320.4*	x	-7.6	-1.2	-320.4
CCOc1cccc(C(=O)Nc2ccc(NC(=O)c3cc4ccccc4o3)c(OC)c2)c1	-71.7	-5.8	-1.6	-0.4	71.7*
CCCCc1ccc(S(=O)(=O)Nc2nnc(C)s2)cc1	-6.7	51.9*	-1.1	-4.7	6.7
CC(C)(C)OC(=O)C[C@@H]1C/C=C\C[C@H](CC(=O)NCCO)C(=O)NC[C@@H](c2ccccc2)OC1=O	40.1	-5.4	-3.7	0.0	-40.1
CCCN(CCC)CCCNC(=O)c1cc2c(=O)[nH]c3ccccc3c2s1	-34.5	-38.1	-1.8	-2.7	34.5
COc1cc(NC(=O)C2=C(N3CCOCC3)/C(=C/c3ccc(Cl)cc3)CC2)cc(OC)c1OC	-73.6	1.0	4.1	-2.3	73.6*
O=C(CSc1nc2ccccc2[nH]1)NCC1CCCO1 (stereo not given)	9.5	39.7*	1.2	-2.2	-9.5
CCCCNS(=O)(=O)c1ccc2nc(-c3cccnc3)cc(C(=O)NCC(OC)OC)c2c1	15.4	-4.0	9.5	-1.2	-15.4
Cc1cccc(NC(=O)C2CCN(S(C)(=O)=O)CC2)c1C	-12.2	55.3*	1.7	-4.4	12.2
CCCc1c(C(=O)N/N=C/c2ccccc2OCc2ccc(F)cc2)nnn1-c1nonc1N	-84.7	0.3	-2.2	-1.4	84.7*
CCOc1ccc(S(=O)(=O)NC(C)C(=O)NCc2ccc3c(c2)OCO3)cc1 (stereo not given)	-15.7	75.8*	4.0	0.0	15.7
O=C1NC(=O)/C(=C\c2ccc(N3CCOCC3)o2)N1	15.8	2.3	0.5	0.6	-15.8
CN(C)S(=O)(=O)c1ccc(NC(=S)NC(=O)C2CCC2)cc1	8.3	-3.1	1.6	1.3	-8.3
CNc1nc(NN)nc(Nc2ccccc2)n1	-10.5	58.2*	1.6	-2.2	10.5
COC(=O)[C@H](C)N(Cc1ccc(Cl)c(Cl)c1)S(=O)(=O)CCN1CCCC1	-60.8	34.8*	-10.3	-1.4	60.8
CCN(C[C@H]1N[C@@](C)(C(=O)OC)[C@H]2C(=O)N(C)C(=O)[C@@H]12)C(=O)Nc1ccc(Cl)cc1	23.6	-2.8	-11.1	-0.2	-23.6
COc1ccccc1C(=O)Nc1cc2ccccc2oc1=O	0.6	x	-5.7	-1.9	-0.6
COc1cccc(NC(=O)Cc2nc(-c3ccccc3)sc2-c2ccc(C)cc2)c1	-86.2	-1.8	1.5	-3.3	86.2*
N#C/C(=C\c1c(N2CCCCC2)nc2ccccn2c1=O)S(=O)(=O)c1ccccc1	-3.5	54.6*	13.4	-6.2	3.5
O=C(O)c1ccc(S(=O)(=O)N2CCCc3ccccc32)cc1	-15.5	-6.4	-2.2	0.2	15.5
CCOc1ccccc1N1CC(C(=O)NCCC2=CCCCC2)CC1=O (stereo not given)	-62.8	-1.0	18.3	-2.0	62.8
Cc1ccc(S(=O)(=O)Oc2cccc([N+](=O)[O-])c2)cc1	7.7	-1.7	0.1	0.2	-7.7
CC(C)S(=O)(=O)C1=NSC2=NC(=O)/C(=C\c3ccc(-c4cccc(C(=O)O)c4)o3)C(=N)N21	14.8	x	5.1	-7.6	-14.8
SMILES	SR-BI uptake up	CAL PDZ FP-1	ATG4B inhibitor	CAL PDZ FP-2	SR-BI DiI inh
CCN(CC)CCN(C(=O)/C=C/c1cccs1)c1nc2ccc(OC)cc2s1	15.2	-2.6	2.7	-1.1	-15.2
CC(NC(=O)Cc1ccc(Br)cc1)c1ccccc1 (stereo not given)	28.1	-4.1	-5.8	x	-28.1
CC(=O)N1CCN(c2ccc(NC(=O)c3cc4ccccc4o3)cc2)CC1	-19.0	-2.5	-3.5	0.0	19.0
CCSC1=N/C(=C\c2ccccc2)C(=O)N1	11.1	60.8*	-12.5	-0.2	-11.1
COc1ccc(NC(=O)CNC(=O)C2CCCCC2)cc1	7.2	52.6*	-2.3	0.8	-7.2
CC12CC3(C)CC(C)(C1)CC(C(=O)NCc1cccnc1)(C2)C3	-12.4	-4.3	1.1	-4.2	12.4
O=C(CCC(=O)c1ccccc1)Nc1ccccc1OC(F)F	7.2	32.5*	5.8	-1.2	-7.2
Nn1c(SCc2cccc(C(F)(F)F)c2)nnc1-c1ccco1	-5.5	-1.4	-0.6	1.2	5.5
Cc1ccc(NC(=O)c2cncc(Br)c2)cc1S(=O)(=O)N(C)C	-63.1	-3.6	4.2	-4.3	63.1
COc1cc2c(cc1OC)CN(c1ccc([N+](=O)[O-])cc1C#N)CC2	-64.4	-3.0	-11.1	-1.5	64.4
C=CCS/C(N)=N\N=C\c1cc(Br)cc([N+](=O)[O-])c1O	-5.0	4.1	18.2	0.5	5.0
CN(CC(=O)OCC(=O)NCc1ccccc1)S(=O)(=O)c1ccc(Cl)cc1	14.4	x	-7.8	-0.6	-14.4
CC1(c2ccccc2)NC(=O)N(CC(=O)N2CCN(S(=O)(=O)c3cccs3)CC2)C1=O (stereo not given)	13.5	-7.1	-9.1	-3.2	-13.5
Cn1nnc(NC(=S)NC(=O)c2cc(Cl)ccc2Cl)n1	20.9	-5.6	17.3	-3.0	-20.9
Cc1sc2nc(SCC(=O)Nc3ccc(S(N)(=O)=O)cc3)[nH]c(=O)c2c1C	8.2	43.5*	-3.1	0.0	-8.2
Nc1ccc2nc[nH]c2c1	25.5	-1.1	-2.4	-1.4	-25.5
O=C(Nc1ccc(Cl)cc1)NN1CCCCCC1	-4.7	-5.4	-8.2	-1.1	4.7
COc1ccc(NS(=O)(=O)c2cccc(C(=O)N/N=C/c3cn(-c4ccccc4)nc3-c3ccccc3)c2)cc1	-96.5	6.6	-11.6	-0.6	96.5*
O=S(=O)(Nc1ccc2cn[nH]c2c1)c1ccc(C(F)(F)F)cc1	20.7	-0.6	2.9	-1.3	-20.7
COc1ccc(C(=O)C=CNNC(=O)c2ccc(Cl)cc2)cc1	-95.5	-1.7	5.1	-2.2	95.5*
CCN1CCc2c(OCc3ccccc3)cccc2C1=O	-80.1	-3.4	2.7	-1.7	80.1*
CCOC(=O)c1cnn(-c2ccc([N+](=O)[O-])cc2)c1N	-10.3	60.2*	16.4	0.2	10.3
O=C(COC(=O)c1cc(S(=O)(=O)Nc2ccccc2Cl)ccc1O)Nc1ccc(F)c(F)c1F	11.8	8.4	-1.3	-0.8	-11.8
CCNc1nc(OC)nc(N(OC)S(=O)(=O)c2ccc(C)cc2)n1	-9.3	73.6*	-10.0	x	9.3
CCOC(=O)N1CCC(N2C(=O)c3ccc(C(=O)Nc4ccc(F)cc4F)cc3C2=O)CC1	-78.5	-7.7	-6.2	-1.6	78.5*
CC(=O)c1ccc(NC(=O)Nc2ccc3c(c2)N(C)C(=O)CS3)cc1	-23.3	-1.0	-19.7	-2.3	23.3
